Assay results pooled from the literature.
Each line is one published result; the experiments were not run side by side. ≈ marks a conversion by molar mass, not a printed value.
Organism: Candida albicans

Nc1nn2c(-c3ccc(Cl)cc3Cl)cc(-c3ccc(OCc4ccccc4)cc3)nc2c1N=Nc1ccc(F)cc1
MFC (microbial killing; broth dilution; ATCC10231): 125 µg/mL (≈ 214 µM)

C[C@@H]1[C@H](O)[C@@H](C)/C=C/C=C/C=C/C=C/C=C/C=C/C=C/[C@H](O[C@@H]2O[C@H](C)[C@@H](O)[C@H](N)[C@@H]2O)C[C@@H]2O[C@](O)(C[C@@H](O)C[C@@H](O)[C@H](O)CC[C@@H](O)C[C@@H](O)CC(=O)O[C@H]1C)C[C@H](O)[C@H]2C(=O)O
MIC (microbial growth; broth dilution; SP3931; 48 h): < 0.25 µM

C=CC(=O)ON=C1C=CC(=C(C#N)c2ccccc2)C=C1
MFC (microbial killing; broth dilution; ATCC10231; 48 h): 4 µg/mL (≈ 14.5 µM)

CCS(=O)(=O)Oc1cc(C=NNC(=O)CSc2nc3c(C)cccc3c(=O)n2-c2ccccc2)ccc1OC
inhibition zone (microbial growth; well diffusion; 20 µg/mL): 4 mm

C[C@@H]1[C@H](O)[C@@H](C)/C=C/C=C/C=C/C=C/C=C/C=C/C=C/[C@H](O[C@@H]2O[C@H](C)[C@@H](O)[C@H](N)[C@@H]2O)C[C@@H]2O[C@](O)(C[C@@H](O)C[C@@H](O)[C@H](O)CC[C@@H](O)C[C@@H](O)CC(=O)O[C@H]1C)C[C@H](O)[C@H]2C(=O)O
MIC90 (microbial growth; broth dilution): 0.84 µM (≈ 0.776 µg/mL)

CC(=O)N1CCN(c2ccc(OCC3COC(Cn4ccnc4)(c4ccc(Cl)cc4Cl)O3)cc2)CC1 (stereo not drawn)
MIC (microbial growth; broth dilution; SP3903; 48 h): 2 µM (≈ 1.06 µg/mL)

CCCS(=O)(=O)Oc1cc(C=NNC(=O)CSc2nc3c(C)cccc3c(=O)n2-c2ccccc2)ccc1OC
inhibition zone (microbial growth; well diffusion; 20 µg/mL): 2 mm

OC(Cn1cncn1)(Cn1cncn1)c1ccc(F)cc1F
MIC (microbial growth; broth dilution; 56452; 48 h): 1 µM (≈ 0.306 µg/mL)

CC(=O)N1CCN(c2ccc(OCC3COC(Cn4ccnc4)(c4ccc(Cl)cc4Cl)O3)cc2)CC1 (stereo not drawn)
MFC (microbial killing; broth dilution; ATCC10231): 31.3 µg/mL (≈ 58.9 µM)

N#CC(=C1C=CC(=NOC(=O)c2ccccc2)C=C1)c1ccccc1
MFC (microbial killing; broth dilution; ATCC10231; 48 h): 256 µg/mL (≈ 784 µM)

CCS(=O)(=O)Oc1ccc(C=NNC(=O)CSc2nc3c(C)cccc3c(=O)n2-c2ccccc2)cc1OC
inhibition zone (microbial growth; well diffusion; 20 µg/mL): 3 mm

OC(Cn1cncn1)(Cn1cncn1)c1ccc(F)cc1F
IC50 (microbial growth): 1 µg/mL (≈ 3.27 µM)

CC(=O)N1CCN(c2ccc(OCC3COC(Cn4ccnc4)(c4ccc(Cl)cc4Cl)O3)cc2)CC1 (stereo not drawn)
inhibition zone (microbial growth; well diffusion; MTCC227; 1000 µg/mL; 18 h): 24 mm

COc1cc(C=NNC(=O)CSc2nc3c(C)cccc3c(=O)n2-c2ccccc2)ccc1OS(C)(=O)=O
inhibition zone (microbial growth; well diffusion; 20 µg/mL): 3 mm

COc1ccc(N=Nc2c(N)nn3c(-c4ccc(C)cc4)cc(-c4ccc(OCc5ccccc5)cc4)nc23)cc1
MFC (microbial killing; broth dilution; ATCC10231): 125 µg/mL (≈ 231 µM)
